Test results as given in ChEMBL document CHEMBL2169869, “Assay and inhibition of diacylglycerol lipase activity” (Bioorg Med Chem Lett, 2012).

Tests used:
[1] = biological target: T1, Diacylglycerol lipase-alpha (Homo sapiens) (UniProt Q9Y4D2); test: Inhibition of human DAGLalpha expressed in HEK293T cell membrane using [14C]SAG substrate at 10 uM in presence of 0.015% Triton X-100 by scintillation counting based radio-TLC assay; assay type: cell membranes; settings: HEK-293T
T1 sequence (whole entry): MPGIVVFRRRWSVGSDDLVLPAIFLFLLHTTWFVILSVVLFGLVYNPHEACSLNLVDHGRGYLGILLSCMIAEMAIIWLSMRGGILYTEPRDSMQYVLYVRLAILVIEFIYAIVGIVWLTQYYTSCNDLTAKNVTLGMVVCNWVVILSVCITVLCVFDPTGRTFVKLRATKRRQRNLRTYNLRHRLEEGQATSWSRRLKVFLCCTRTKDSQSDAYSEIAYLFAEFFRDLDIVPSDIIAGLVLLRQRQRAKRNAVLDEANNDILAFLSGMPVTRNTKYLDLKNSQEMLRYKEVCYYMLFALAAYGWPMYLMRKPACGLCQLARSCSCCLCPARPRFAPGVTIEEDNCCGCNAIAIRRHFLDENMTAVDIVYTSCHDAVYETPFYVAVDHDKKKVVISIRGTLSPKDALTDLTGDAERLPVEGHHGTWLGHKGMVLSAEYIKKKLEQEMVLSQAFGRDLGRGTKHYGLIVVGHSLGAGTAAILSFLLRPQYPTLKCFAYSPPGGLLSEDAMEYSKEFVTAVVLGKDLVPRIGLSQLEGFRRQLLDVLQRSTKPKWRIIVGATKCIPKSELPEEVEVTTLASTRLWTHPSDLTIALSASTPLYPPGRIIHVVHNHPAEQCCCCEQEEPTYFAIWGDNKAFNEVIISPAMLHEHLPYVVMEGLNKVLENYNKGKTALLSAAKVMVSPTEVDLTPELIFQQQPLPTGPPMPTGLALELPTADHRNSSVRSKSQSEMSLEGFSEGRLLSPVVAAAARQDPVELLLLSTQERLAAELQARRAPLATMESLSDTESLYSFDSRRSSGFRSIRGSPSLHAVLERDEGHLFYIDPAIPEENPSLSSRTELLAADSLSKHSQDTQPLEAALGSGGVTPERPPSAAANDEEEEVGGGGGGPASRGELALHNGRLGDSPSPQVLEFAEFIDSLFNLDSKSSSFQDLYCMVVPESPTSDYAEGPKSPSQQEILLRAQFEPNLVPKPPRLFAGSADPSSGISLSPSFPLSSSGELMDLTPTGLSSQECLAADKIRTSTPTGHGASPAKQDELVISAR
Outline: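 Sonicated HEK293T protein (100 μg) in 50 mM Tris pH 7.4 with 10 mM CaCl2. Inhibitor in DMSO (10% DMSO standard) preincubated 15 min at 37 °C. [14C]SAG was added to 20 μM final for 20 min at 37 °C, with Triton X-100 where the line states it. Quenched with 2:1 CHCl3/MeOH. Silica TLC in CHCl3/MeOH/NH4OH 86:14:0.75, then 12 h phosphorimaging. Activity = (2-AG+AA)/(2-AG+AA+SAG). Background-subtracted; n=1–2.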

[2] = biological target: T2, Fatty-acid amide hydrolase 1 (Rattus norvegicus, UniProt P97612); test: Inhibition of rat histidine tagged FAAH expressed in Escherichia coli by coumarin ester substrate fluorescence assay
T2 sequence (P97612 whole entry): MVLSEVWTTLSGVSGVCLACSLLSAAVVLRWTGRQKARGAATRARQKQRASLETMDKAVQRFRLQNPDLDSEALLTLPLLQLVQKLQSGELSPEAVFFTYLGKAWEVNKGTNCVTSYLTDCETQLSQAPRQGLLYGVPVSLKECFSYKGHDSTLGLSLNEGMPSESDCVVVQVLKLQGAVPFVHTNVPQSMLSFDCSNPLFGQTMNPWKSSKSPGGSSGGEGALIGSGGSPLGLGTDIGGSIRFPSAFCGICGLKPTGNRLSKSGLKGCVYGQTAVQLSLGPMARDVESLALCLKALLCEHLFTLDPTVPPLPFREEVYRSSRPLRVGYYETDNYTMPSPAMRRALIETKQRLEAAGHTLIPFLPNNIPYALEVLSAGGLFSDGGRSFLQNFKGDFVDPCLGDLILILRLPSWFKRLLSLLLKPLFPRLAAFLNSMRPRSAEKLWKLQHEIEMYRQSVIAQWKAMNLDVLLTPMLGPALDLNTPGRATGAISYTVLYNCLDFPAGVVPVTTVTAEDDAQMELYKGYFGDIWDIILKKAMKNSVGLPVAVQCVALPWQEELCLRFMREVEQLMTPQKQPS

[3] = biological target: T1, Diacylglycerol lipase-alpha (Homo sapiens); test: Inhibition of human DAGLalpha expressed in HEK293T cell membrane using [14C]SAG substrate at 10 uM using JZL184 pretreated protein in detergent free solution by […]; assay type: cell-based; settings: HEK-293T
[4] = Inhibition of bacterial lipoprotein lipase by FRET assay; set-up: species or system Bacteria
Outline: (§1)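 Purified enzymes: bacterial lipoprotein lipase (0.46 μg) or porcine pancreatic lipase type II (1.0 μg, suspended in 1:9 DMSO/water). Run in 50 mM Tris pH 7.4 with 10 mM CaCl2. Substrate was the pyrene-dinitrophenyl ether lipid FRET reporter at 25 μM, with compounds screened at 10 μM. Fluorescence was read at ex 320/em 400 nm, and percent inhibition was taken at 1.5 h; n = 1 or 2.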

[5] = Inhibition of porcine pancreatic lipase type 2 by FRET assay; set-up: species or system Sus scrofa; outline: as §1

Compound | inhibition [1] [%] | IC50 [2] [µM] | inhibition [3] [%] | IC50 [4] [µM] | IC50 [5] [µM]
O=C(Oc1ccc([N+](=O)[O-])cc1)N1CCC(C(O)(c2ccc3c(c2)OCO3)c2ccc3c(c2)OCO3)CC1 | 37 | 0.974 | 44 |  | 
CCCCCCCCCCC[C@@H](C[C@@H]1OC(=O)[C@H]1CCCCCC)OC(=O)[C@H](CC(C)C)NC=O [ORLISTAT] |  |  |  | 0.1 | < 0.001
